From ChEMBL document CHEMBL4513216, “Probing the Open Global Health Chemical Diversity Library for Multistage-Active Starting Points for Next-Generation Antimalarials” (ACS Infect Dis, 2020)

Assay: Toxicity liver stage against HepG2, at 10uM
Type: cell-based
Parameters: test concentration 10 uM, cell line HepG2-A16-CD81EGFP
Conditions: human, HepG2-A16-CD81EGFP cells; read-out: INHIBITION
How it was run: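 Uninfected HepG2-A16-CD81EGFP cells, 3 × 10^3 per well, 1536-well, plated on prespotted compound at 10 μM final, parasite-free screening media added to match infected plates; puromycin 10 μM positive, DMSO 0.5% negative; run in parallel with 48 h PbLuc assay at 37 °C, 5% CO2; viability by CellTiter-Glo luminescence, normalized to controls.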

SMILES	cytotoxicity at 10 µM
O=C(CCc1ccc(F)cc1)NCc1ccnc(NC2CC2)c1	-8.78%
CCc1noc(C(C)N(C)CC(=O)Nc2c(C)cccc2C)n1 (centres undefined)	2.14%
CC(C)(C)C(=O)N1CCC(c2noc(C3CCC(=O)N3)n2)CC1 (centres undefined)	-3.06%
CCC(CC)c1cc(CNC(=O)N2CCCC(N(C)C)C2)on1 (centres undefined)	1.47%
CN(C)C(=O)CNC(=O)c1ccc2ccc(N(C)CC3CC3)n2c1	1.11%
CC(=O)c1cc2ncc(C(=O)NC3CC3)cc2[nH]1	-0.0253%
Cc1nc(-c2cn(CCN)nn2)n(-c2ccc3c(c2)CCC3)n1	2.86%
O=C(Nc1ccccc1)c1cc2n(n1)CCCN(C(=O)N1CCCC1)C2	-70.3%
Cc1cccc(CN2CC[C@H]3[C@@H]2CC(=O)N3CC2CC2)n1	-4.25%
Cc1nccn1CCC1CCNCC1	-2.36%
O=S(=O)(c1ccccc1)N1CCC[C@]2(C[C@@H](OCC3CC3)CO2)C1	-69.2%
O=C(CCc1nc2cccnc2[nH]1)Nc1cccnc1	2.92%
Cc1cc2[nH]c(=O)c(=O)[nH]c2cc1S(=O)(=O)NC1CCC(C)CC1 (centres undefined)	-10.5%
CCc1ncncc1C(=O)NCCNS(=O)(=O)c1ccccc1	-6.55%
Cc1cc(C)n(-c2cncc(NCCNC(=O)CC3CCCC3)n2)n1	-5.71%
COc1ccc(Nc2nc(N)c(C(C)=O)s2)cc1OC	1.8%
CC(C(=O)N1CCN(C(=O)c2ccc(F)cc2F)CC1)n1ccnc1 (centres undefined)	1.63%
CCc1ccc(CNC(=O)NC2CCCc3c2cnn3CCO)s1 (centres undefined)	-6.78%
Cc1ccc(-c2cc(C(=O)NCCN3CCCS3(=O)=O)[nH]n2)o1	-7.98%
Cc1csc2c(C3CCN(CCOc4ccccc4F)CC3)nc(C)n12	5.89%
CC(C)OCC(=O)Nc1ccc(Oc2ccc3c(c2)OCO3)nc1	-13.1%
CNCC(=O)N1CC(c2cc(Nc3nc(C)cs3)nc(C)n2)C1	-21.2%
O=C(c1ccco1)N1CCOCC2(CCN(C3CCOCC3)C2)C1 (centres undefined)	3.07%
CCOC(=O)C1(Cc2cccc(Cl)c2)CCCN(Cc2ncc[nH]2)C1 (centres undefined)	-5.22%
Cc1cc(F)ccc1-n1cc(O)c(C(N)=O)n1	-9.55%
CNC(=O)c1cccc(CCNS(C)(=O)=O)c1	13.4%
CC(C)Cc1noc(CN(C)C(=O)CCNC(=O)c2ccccc2F)n1	-9.22%

SMILES	cytotoxicity at 10 µM
O=C(O)c1cn(CC2CCCN(c3nc4ccccc4s3)C2)nn1 (centres undefined)	-12.2%
CCC[C@@H]1CN(Cc2ccccc2SC)C[C@H]1NC(C)=O	-5.73%
O=S(=O)(c1cccc(F)c1)N1CC[C@H]2[C@H]1CCN2c1ncccn1	-4.35%
Oc1nc(N2CCOCC2)nc2c1CCN(Cc1cccc(F)c1)CC2	-8.08%
Fc1cccc(N2CCCC3(CN(Cc4nccs4)CCO3)C2)c1 (centres undefined)	-58.2%
COc1cnc(N2C[C@@H](CN3CCOCC3)C[C@H](CO)C2)nc1	-6.16%
CCn1cc(S(=O)(=O)NCC(OC)c2cccc(Cl)c2)cn1 (centres undefined)	10.1%
COc1cc2nc(C)n(CC(=O)NCC(C)C)c(=O)c2cc1OC	-4.76%
CCNc1nc2cn(-c3cccc(OC)c3)c(=O)c-2c[nH]1	8.65%
CCN1CCCC(O)(CN(C)Cc2c(C)nn(C)c2C)C1 (centres undefined)	4.95%
Cc1ccc(C(=O)N(C)CC(=O)NCC(F)(F)F)cn1	-4.46%
CS(=O)(=O)NCCN1CCOC2(CCc3ccccc32)C1 (centres undefined)	-9.63%
O=C(NC[C@H]1C[C@@H]2CN(C(=O)c3ccco3)C[C@@H]2O1)c1ccsc1	-90.8%
O=C(c1cccnc1N1CCOCC1)N1CCCC(n2ccnc2)C1 (centres undefined)	-3.56%
CC(C)C(=O)NCCNC(=O)CCOc1cccc(F)c1	-2.98%
COCCn1ccc(NC(=O)Nc2ccncc2)n1	4.49%
COCCN1C(=O)C2(CCC(C(=O)Nc3cccc(C)c3)CC2)N=C1C (centres undefined)	9.76%
CCc1ccc2nc(C)cc(C(=O)NCc3csc(N(C)C)n3)c2c1	2.64%
O=C(NCC(O)COc1ccccc1)C1(c2ccc(F)cc2)CC1 (centres undefined)	1.3%
COc1c(C)cnc(CN2CCCC(Cn3nc(C)nc3C)C2)c1C (centres undefined)	2.37%
c1ccc(CC2CCN(Cc3ccnc(-c4cccnc4)n3)CC2)cc1	6.36%
CC(C)N1CC(C(=O)NC(C)(C)CNC(=O)OC(C)(C)C)CC1=O (centres undefined)	-9.96%
O=C(c1ccsc1)N1C[C@@H](CN2CCCC2)[C@@H](CO)C1	15.2%
COc1cc(OCC(=O)NCCc2ccccc2)cc(OC)c1OC	0.285%
Cc1c(CN2CCOCC2)c(O)n(CCO)c(=O)c1C#N	-2.78%
c1cnn(CC2CN(Cc3nc(-c4ccoc4)no3)CCO2)c1 (centres undefined)	-23.8%
Cc1ccnc(C2(C)CCCN2S(=O)(=O)c2cccnc2)n1 (centres undefined)	5.95%
